# Screening results: PubChem, several laboratories
# Only some compounds are listed: those with a hit (about 1.3% of all), similar ones and a draw of the others.
# NTR1 agonist = NTR1 (human) agonism. P30989. NTR1-U2OS beta-arrestin-GFP spot imaging, agonist mode. activation, % at 20 µM. 330,000 tested, 0.17% active. AID 493036;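 active = activation at or above 40% of the spot to cytoplasm intensity ratio, with at least 20 cells analyzed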;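 also: 0% = DMSO without peptide and 100% = 100 nM NTR1 peptide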
# PLC-beta3 inh = PLC-beta3 (human) inhibition, primary screen; Purified PLC-beta3, fluorogenic substrate, fluorescence; inhibition, % at 12.2 µM; 370,000 tested, 0.18% active; Q01970; AID 720704; in the data active = inhibition above about 11%;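 also: 0% = median of compound wells on plate and 100% = full blocker control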
# PLCg1 inh = inhibitors of human phospholipase C gamma1. 370,000 tested, 0.84% active. purified PLC-gamma1, fluorogenic substrate, fluorescence. P19174. inhibition, % at 12.2 µM
# Arr AP2 block = inhibitors of human beta-arrestin and AP2 interaction | FITC-arrestin peptide / GST-AP2 beads, flow cytometry; AP2 beta2 appendage carries R879A mutation | 340,000 tested, 0.31% active | AID 504490 | inhibition, % at 10 µM;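 active = inhibition above a set limit, near 3 SD of compounds lacking own fluorescence, cut at about 54% in these data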;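 also: plate controls were DMSO wells for no effect and 5 µM unlabelled arrestin peptide for full effect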
#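 System: GST-AP2 R879A glutathione beads | Also added: FITC-arrestin peptide, 50 nM | Times: 12 min plus 1 h, RT | Signal: Bead flow cytometry, FITC channel | Buffer or medium: PBS with 0.05% Tween 20 and 0.1% BSA | Read-out basis: Percent drop in bead-associated FITC signal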
# PLCg1 ctr = counter-screen for PLC-beta3 inhibitors: inhibitors of human PLC-gamma1. shares compounds with PLCg1 inh. 3,300 tested, 3.1% active. inhibition, % at 12.3 µM. purified PLC-gamma1, fluorogenic substrate, fluorescence
# PLCbeta3 conf = confirmation of human PLC-beta3 inhibitors; shares compounds with PLCg1 inh; 3,300 tested, 1% active; inhibition, % at 12.3 µM; purified PLC-beta3, fluorogenic substrate fluorescence; AID 743261; in the data active = inhibition above about 11%
# Active calls of the source: *; / = no result shown. Rule as the data show it, unless noted: active = inhibition above about 9.5%; inactive = the rest.
SMILES,NTR1 agonist,PLC-beta3 inh,PLCg1 inh,Arr AP2 block,PLCg1 ctr,PLCbeta3 conf
Cc1ccccc1CNC(=O)CN1CCCc2ccccc21,/,1.7,0.7,/,/,/
Cc1cccc(C(=O)NNC(=O)C2CCN(C(=O)OC(C)(C)C)CC2)c1,-1.1,2.5,9.8*,39.9,-8.7,-3.5
COc1ccccc1-c1cnnc(N/N=C/c2ccc(-c3cccc(Br)c3)o2)n1,4.9,1.0,12.0*,2.9,8.4,4.6
C#CCN1C(=O)[C@]2(OCCC=C[C@H]2C)c2ccccc21,/,6.2,2.2,/,/,/
Cc1c(C#N)c(NC(=O)c2cccc(Cl)c2)n(Cc2ccccc2)c1C,3.5,0.7,9.9*,-1.0,0.2,1.2
O=C(Cn1nc(-c2ccccc2)ccc1=O)NCCc1cccc(F)c1,/,3.9,-0.9,/,/,/
COc1cc(OC)cc(C(=O)NCCN2C(=O)S/C(=C\c3cccs3)C2=O)c1,5.8,-4.1,2.5,8.3,/,/
O=C(COC(=O)C1CCN(S(=O)(=O)c2ccc3c(c2)OCCO3)CC1)NC1CCCCC1,1.3,0.1,0.4,-7.8,/,/
Cc1ccc(CN2CCc3c(OCc4ccc(F)cc4)cccc3C2=O)cc1,6.2,-3.7,-5.0,-5.6,/,/
COc1ccc(N2CCN(Cc3nc4c(c(=O)n(C)c(=O)n4C)n3CCc3ccccc3)CC2)cc1,-0.2,6.2,12.7*,3.9,7.7,0.3
CCOC(=O)c1c(C)c(C(=O)Nc2ccc(F)cc2)c(C)n1C,1.6,3.5,12.5*,1.7,-3.7,1.3
CCOC(=O)c1c(NC(C)=O)sc2c(OCCN(CC)CC)c(Br)ccc12,31.8,-9.7,-8.9,-26.7,/,/
CCOC(=O)c1c(S(=O)(=O)Nc2ccc(F)cc2Cl)c(C)n(C)c1C,0.4,0.5,11.4*,-3.6,-1.8,-1.3
COc1ccc(OCCCC(=O)OCC(=O)Nc2ncc(Cl)cc2Cl)cc1,-1.5,-12.5,-2.7,51.8,/,/
CC(=O)CC[C@@H]1CC[C@]2(CCCN(C(=O)C3CCCCC3)C2)O1,/,-0.2,-0.2,/,/,/
CC(C)Oc1cccc(C(=O)NC(=S)Nc2ccc(Cl)c(C(=O)O)c2)c1,0.7,-5.6,10.4*,-3.3,-8.6,-4.1
CC(=O)N1CCCN(C(=O)Cn2cnc3ccccc3c2=O)CC1,/,-1.1,0.3,/,/,/
CCOC(=O)c1c(-c2cccs2)csc1NC(=O)c1ccncc1,5.0,-2.3,-0.8,14.0,/,/
O=S(=O)(NCc1cn(Cc2ccccc2)nn1)c1ccccc1Br,/,2.2,4.0,/,/,/
Cc1ccc(-n2nnnc2SCC(=O)NCC2(N3CCOCC3)CCCCC2)cc1,0.1,-10.3,9.7*,-3.1,-7.5,-0.9
O=C(CSc1nnc(-c2ccccc2)n1Cc1ccco1)Nc1ccc(OCc2ccccc2)cc1,/,6.8,11.4*,/,0.7,0.1
CCC[C@H]1[C@@H](OC(=O)NCc2cccs2)CC[C@@]23CCCN2C(=O)CCC[C@@H]13,/,2.4,3.1,/,/,/
CCOc1ccc(S(=O)(=O)N2CCOCC2)cc1NC(=O)c1ccccc1F,0.2,-7.3,1.8,19.2,/,/
O=C1CSc2ccc(C(=O)N3CCCC(C(=O)N4CCOCC4)C3)cc2N1 (stereo not drawn),/,2.5,-2.3,/,/,/
CCCC(C)C(=O)Nc1ccc2c(c1)OCCO2 (stereo not drawn),0.1,2.9,1.2,2.0,/,/
SMILES,NTR1 agonist,PLC-beta3 inh,PLCg1 inh,Arr AP2 block,PLCg1 ctr,PLCbeta3 conf
O=C(Nc1ccc(C(F)(F)F)cc1)c1ccc2nc[nH]c2c1,-1.3,-4.2,0.1,-7.5,/,/
CN(C)N1C(=O)CC(NNC(=O)c2ccncc2)C1=O (stereo not drawn),-0.7,2.6,10.4*,12.6,-6.1,2.5
O=C(CSc1nccn1Cc1ccco1)Nc1cccc(F)c1,-0.4,-4.5,10.0*,16.2,-4.2,-1.0
O=C(O)/C=C/c1cccc(OCc2ccccc2)c1,-0.6,-3.4,1.9,-10.4,/,/
CCOC(=O)Cc1c[nH]c(=S)[nH]c1=O,-0.5,1.8,11.0*,23.2,-4.2,0.3
CCCCNC(=O)NS(=O)(=O)c1ccc(NC(=O)CSc2ncnc3scc(-c4ccc(C)cc4)c23)cc1,/,-5.1,-1.9,/,/,/
Cc1cccc(C)c1N(CC(=O)NC1CCCCC1)C(=O)c1csnn1,-1.6,-1.0,16.4*,-4.2,-4.8,0.7
Cc1ccc(S(=O)(=O)N2c3ccccc3C[C@H]2CCC(=O)c2ccccc2)cc1,/,-5.9,-3.1,/,/,/
COc1ccc(S(=O)(=O)NCCCN2CCCC2=O)cc1OC,1.9,-2.3,10.0*,8.0,-1.3,2.4
COC(=O)[C@]12CCCCC=C1N(Cc1ccc(OC)cc1)C(=O)[C@@H]2CC(=O)N1CCN(C(=O)C2CC2)CC1,/,8.8,11.6*,/,-3.6,-0.7
O=C(NCC(=O)N(c1cccnc1)C(C(=O)NC1CCCCC1)c1ccccc1F)c1ccco1 (stereo not drawn),0.0,5.4,10.9*,-5.9,2.3,1.3
CCN(CC)C(=O)C1CCCN(Cc2ccc(N(C)C)cc2)C1 (stereo not drawn),-1.0,-2.1,10.2*,26.0,-2.0,-0.1
CCOc1ccc(OCCCC(=O)NNC(=O)c2ccncc2)cc1,-0.2,7.4,14.6*,1.8,8.3,1.9
COc1cc(/C=C2\C(=O)N(c3ccccc3)N=C2C)ccc1Oc1ccc([N+](=O)[O-])cc1[N+](=O)[O-],/,4.0,10.0*,13.4,1.7,-1.3
Cc1ccc(CSc2nc3c(c(SCC(=O)O)n2)CCCC3)cc1,1.0,-9.4,-2.6,-6.8,/,/
Cc1ccc(N2C(=O)CC3(CCCC3)CC2=O)cc1,-0.3,10.9*,9.0,-0.6,1.4,2.2
O=S1(=O)C=CCN1Cc1cn(Cc2ccc(Cl)cc2)nn1,/,2.3,-2.6,/,/,/
CCCc1n[nH]c2c1C(=O)CC(C)(C)C2,1.1,7.9,11.2*,-5.9,-2.8,-1.2
CC1CCN(C(=O)Cn2c(=O)n(CCCC(=O)NCc3ccco3)c(=O)c3sccc32)CC1,-2.0,-1.8,13.3*,1.2,-7.5,-1.9
Cc1cc(C)cc(C(=O)OCCCN(C)C2CN(Cc3cn(Cc4ccccc4F)nn3)S(=O)(=O)C2)c1 (stereo not drawn),/,-2.4,1.0,/,/,/
CCN(CC)S(=O)(=O)c1cccc(-c2nnc(SCC(N)=O)n2CCc2ccccc2)c1,0.5,7.1,12.1*,-4.0,6.9,3.7
Cc1ccc(-c2nn(CC(=O)N3CCOCC3)c(=O)c3ccccc23)cc1S(=O)(=O)N(C)C,0.1,-1.7,10.4*,7.3,-1.7,-2.8
